# Test results taken from ChEMBL document CHEMBL1955747, “Maximizing lipophilic efficiency: the use of Free-Wilson analysis in the design of inhibitors of acetyl-CoA carboxylase” (J Med Chem, 2012).
# Experiments:
# [1] = target: Acetyl-CoA carboxylase 2 (Homo sapiens, UniProt O00763); experiment: Inhibition of human Acetyl-CoA carboxylase 2 expressed in CHO cells after 1 hr by fluorescence assay; assay type: cell-based
# [2] = Intrinsic clearance in human liver microsomes; assay type: ADME, Microsome; settings: read-out: CLH
# [3] = target: Acetyl-CoA carboxylase 1 (Rattus norvegicus, UniProt P11497); experiment: Inhibition of rat liver Acetyl-CoA carboxylase 1 using acetyl-CoA as substrate preincubated for 10 mins prior substrate addition measured after 20 mins by luminescence counting
# Summary of the method: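 Each IC50 comes from single-point inhibition data run in triplicate. The reported value is the arithmetic mean of at least three independent replicates ± SEM.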
# [4] = Aqueous solubility at pH 7.4; assay type: physicochemical; settings: buffer
# [5] = Fraction unbound in Sprague-Dawley rat plasma; assay type: ADME, cell-free
# [6] = tested on: Rattus norvegicus; experiment: Antidiabetic activity in po dosed Sprague-Dawley rat assessed as inhibition of malonyl-CoA production in liver after 2 hrs by LC-MS analysis; assay type: functional
# [7] = Half life in po dosed Sprague-Dawley rat; assay type: ADME, organism-based; settings: in vivo
# [8] = Aqueous solubility at pH 6.5; assay type: physicochemical; settings: buffer
# [9] = Permeability across dog RRCK cells; assay type: ADME, cell-based, Canis lupus familiaris, MDCKII-LE; settings: MDCK, read-out: permeability
# [10] = Plasma clearance in po dosed Sprague-Dawley rat; assay type: ADME, organism-based
# [11] = Oral bioavailability in Sprague-Dawley rat; assay type: ADME, organism-based; settings: in vivo
# [12] = tested on: Rattus norvegicus; experiment: Antidiabetic activity in Sprague-Dawley rat assessed as inhibition of malonyl-CoA production in quadriceps at 50 mg/kg, po after 2 hrs by LC-MS analysis; assay type: functional
# [13] = tested on: Rattus norvegicus; experiment: Antidiabetic activity in Sprague-Dawley rat assessed as inhibition of malonyl-CoA production in liver at 50 mg/kg, po after 2 hrs by LC-MS analysis; assay type: functional
# [14] = tested on: Rattus norvegicus; experiment: Antidiabetic activity in po dosed Sprague-Dawley rat assessed as inhibition of malonyl-CoA production in quadriceps after 2 hrs by LC-MS analysis; assay type: functional
# [15] = tested on: Rattus norvegicus; experiment: Volume of distribution at steady state in po dosed Sprague-Dawley rat; assay type: ADME, organism-based; settings: in vivo
# Chain of Acetyl-CoA carboxylase 2 (O00763 whole entry): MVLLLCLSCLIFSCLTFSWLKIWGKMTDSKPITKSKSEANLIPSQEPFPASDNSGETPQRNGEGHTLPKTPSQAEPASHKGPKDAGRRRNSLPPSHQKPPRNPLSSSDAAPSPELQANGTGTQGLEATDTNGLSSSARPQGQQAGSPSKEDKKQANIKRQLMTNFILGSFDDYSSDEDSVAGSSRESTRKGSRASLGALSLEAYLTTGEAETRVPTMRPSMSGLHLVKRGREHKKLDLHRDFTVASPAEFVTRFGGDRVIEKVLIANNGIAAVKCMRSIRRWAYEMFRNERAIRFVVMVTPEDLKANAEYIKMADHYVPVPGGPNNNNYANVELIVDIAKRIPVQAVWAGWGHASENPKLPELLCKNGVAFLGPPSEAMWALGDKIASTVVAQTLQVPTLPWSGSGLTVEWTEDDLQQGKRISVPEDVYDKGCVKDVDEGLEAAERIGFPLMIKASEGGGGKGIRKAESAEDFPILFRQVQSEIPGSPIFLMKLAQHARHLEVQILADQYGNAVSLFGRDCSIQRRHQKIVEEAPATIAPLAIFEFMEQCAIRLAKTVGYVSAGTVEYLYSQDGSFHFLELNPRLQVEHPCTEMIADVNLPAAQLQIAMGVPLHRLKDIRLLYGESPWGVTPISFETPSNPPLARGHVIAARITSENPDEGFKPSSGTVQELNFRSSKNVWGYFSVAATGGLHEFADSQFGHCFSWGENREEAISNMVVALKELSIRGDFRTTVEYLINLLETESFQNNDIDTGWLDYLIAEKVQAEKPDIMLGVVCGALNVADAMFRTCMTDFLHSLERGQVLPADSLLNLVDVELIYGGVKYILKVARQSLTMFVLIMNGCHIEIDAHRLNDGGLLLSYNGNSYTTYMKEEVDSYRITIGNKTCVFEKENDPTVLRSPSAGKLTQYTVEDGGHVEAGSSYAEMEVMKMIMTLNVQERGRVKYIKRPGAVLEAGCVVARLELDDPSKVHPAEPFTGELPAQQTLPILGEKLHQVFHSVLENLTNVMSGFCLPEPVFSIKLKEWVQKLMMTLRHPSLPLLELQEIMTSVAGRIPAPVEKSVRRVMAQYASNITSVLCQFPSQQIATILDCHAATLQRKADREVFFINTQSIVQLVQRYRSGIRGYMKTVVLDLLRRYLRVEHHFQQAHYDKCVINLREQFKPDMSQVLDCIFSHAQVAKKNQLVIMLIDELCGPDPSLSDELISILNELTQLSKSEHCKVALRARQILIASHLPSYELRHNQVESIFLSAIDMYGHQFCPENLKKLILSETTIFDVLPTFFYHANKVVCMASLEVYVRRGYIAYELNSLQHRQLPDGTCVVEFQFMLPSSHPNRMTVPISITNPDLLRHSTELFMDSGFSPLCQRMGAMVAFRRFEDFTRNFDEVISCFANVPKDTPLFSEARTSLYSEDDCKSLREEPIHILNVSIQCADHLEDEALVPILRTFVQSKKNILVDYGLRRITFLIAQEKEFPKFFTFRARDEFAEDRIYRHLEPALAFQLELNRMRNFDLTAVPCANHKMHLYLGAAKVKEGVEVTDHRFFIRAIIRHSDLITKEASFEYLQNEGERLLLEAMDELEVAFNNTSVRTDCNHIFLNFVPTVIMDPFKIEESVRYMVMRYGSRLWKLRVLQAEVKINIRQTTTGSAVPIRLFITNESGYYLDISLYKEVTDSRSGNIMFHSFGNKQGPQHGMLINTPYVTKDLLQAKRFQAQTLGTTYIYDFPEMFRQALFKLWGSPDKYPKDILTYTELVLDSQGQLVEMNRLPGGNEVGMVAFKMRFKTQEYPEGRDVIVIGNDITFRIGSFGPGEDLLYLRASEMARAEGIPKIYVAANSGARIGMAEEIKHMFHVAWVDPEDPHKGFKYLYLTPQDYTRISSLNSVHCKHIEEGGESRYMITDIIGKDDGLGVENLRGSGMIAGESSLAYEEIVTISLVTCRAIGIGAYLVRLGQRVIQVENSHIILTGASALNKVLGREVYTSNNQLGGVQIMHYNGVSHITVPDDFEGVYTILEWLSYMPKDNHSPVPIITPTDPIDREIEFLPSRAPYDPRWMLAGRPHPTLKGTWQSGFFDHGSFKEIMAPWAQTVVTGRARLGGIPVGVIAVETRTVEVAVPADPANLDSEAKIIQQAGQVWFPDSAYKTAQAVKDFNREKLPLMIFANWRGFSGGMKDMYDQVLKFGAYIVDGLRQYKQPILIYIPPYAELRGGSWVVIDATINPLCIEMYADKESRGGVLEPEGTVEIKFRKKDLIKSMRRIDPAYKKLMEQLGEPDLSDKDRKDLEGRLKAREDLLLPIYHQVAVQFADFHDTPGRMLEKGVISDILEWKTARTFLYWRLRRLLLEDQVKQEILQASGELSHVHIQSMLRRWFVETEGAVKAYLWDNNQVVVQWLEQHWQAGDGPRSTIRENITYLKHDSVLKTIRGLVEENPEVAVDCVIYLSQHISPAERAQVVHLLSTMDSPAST
SMILES,IC50 [1] [nM],IC50 [3] [nM],other results
Cc1cc(C(=O)N2CCC3(CC2)CC(=O)c2nn(C(C)C)cc2O3)cc2cn[nH]c12,23,–,–
Cc1n[nH]c2c(C)cc(C(=O)N3CCC4(CC3)CC(=O)c3nn(C(C)C)cc3O4)cc12,14,12,CLint scaled [2]: < 8 mL/min/kg
Cc1cc(C(=O)N2CCC3(CC2)CC(=O)c2nn(C4CCCC4)cc2O3)cc2cn[nH]c12,9.4,–,–
Cc1cc2c(cc1C)C(=O)CC1(CCN(C(=O)c3cc(C)c4[nH]ncc4c3)CC1)O2,–,–,CLint scaled [2]: 68 mL/min/kg; solubility [4]: 19 µM
CC(C)(C)n1cc2c(n1)C(=O)CC1(CCN(C(=O)c3ccc4nc[nH]c4c3)CC1)O2,–,17,CLint scaled [2]: < 8 mL/min/kg; fraction unbound [5]: 0.55; ED50 [6]: 1.6 mg/kg; half-life [7]: 4.2 h; solubility [8]: 300 µM; Papp [9]: 10.9 ×10⁻⁶ cm/s; CL/F [10]: 26 mL/min/kg; bioavailability [11]: 50%; Imax [12]: 75%; Imax [13]: 78%; ED50 [14]: 2.6 mg/kg; Vdss [15]: 2.3 L/kg
Cc1cc(C(=O)N2CCC3(CC2)CC(=O)c2nn(Cc4ccccc4)cc2O3)cc2cn[nH]c12,–,260,–
CCOc1cc(C(=O)N2CCC3(CC2)CC(=O)c2nn(CC)c(C)c2O3)cc2c(C)n[nH]c12,–,11.5,–
CCn1cc2c(n1)C(=O)CC1(CCN(C(=O)c3cc(C)c4[nH]ncc4c3)CC1)O2,63,62,–
CCn1nc2c(c1C)OC1(CCN(C(=O)c3cc(C)c4nc(C)[nH]c4c3)CC1)CC2=O,56,34,–
CCn1nc2c(c1C)OC1(CCN(C(=O)c3ccc4[nH]nc(C)c4c3)CC1)CC2=O,42,29,–
Cc1n[nH]c2c(C)cc(C(=O)N3CCC4(CC3)CC(=O)c3nn(C5CCOC5)c(C)c3O4)cc12 (configuration not stated),–,–,CLint scaled [2]: 23.1 mL/min/kg
Cc1cc(C(=O)N2CCC3(CC2)CC(=O)c2nn(C)c(C)c2O3)cc2cn[nH]c12,470,280,–
Cc1cc(C(=O)N2CCC3(CC2)CC(=O)c2nn(C(C)(C)C)cc2O3)cc2cn[nH]c12,6.9,7,–
Cc1nc2c(C)cc(C(=O)N3CCC4(CC3)CC(=O)c3nn(C(C)(C)C)cc3O4)cc2[nH]1,6.6,–,CLint scaled [2]: 15.1 mL/min/kg
Cc1cc(C(=O)N2CCC3(CC2)CC(=O)c2nn(C4CCCCC4)cc2O3)cc2cn[nH]c12,63,46,–
CCn1nc2c(c1C)OC1(CCN(C(=O)c3cc(C)c4nc[nH]c4c3)CC1)CC2=O,80,49,–
CCc1n[nH]c2ccc(C(=O)N3CCC4(CC3)CC(=O)c3nn(CC)c(C)c3O4)cc12,–,36,–
CCn1nc2c(c1C)OC1(CCN(C(=O)c3cc(C)c4[nH]ncc4c3)CC1)CC2=O,37,–,–
CCn1nc2c(c1C)OC1(CCN(C(=O)c3ccc4[nH]ncc4c3)CC1)CC2=O,92,100,–
CCn1nc2c(c1C)OC1(CCN(C(=O)c3cc(C)c4[nH]nc(C)c4c3)CC1)CC2=O,13,12,–
Cc1cc(C(=O)N2CCC3(CC2)CC(=O)c2nn(C)cc2O3)cc2cn[nH]c12,650,370,–
Cn1ncc2ccc(C(=O)N3CCC4(CC3)CC(=O)c3nn(C(C)(C)C)cc3O4)cc21,21,13,CLint scaled [2]: 13.1 mL/min/kg
CCCn1cc2c(n1)C(=O)CC1(CCN(C(=O)c3cc(C)c4[nH]ncc4c3)CC1)O2,45,–,–
Cc1cc(C(=O)N2CCC3(CC2)CC(=O)c2nn(C(C)(C)C)cc2O3)cc2[nH]cnc12,7.4,9.6,CLint scaled [2]: 12.4 mL/min/kg
Cc1cc(C(=O)N2CCC3(CC2)CC(=O)c2nn(C4CCC4)cc2O3)cc2cn[nH]c12,14,–,–
CCc1cc(C(=O)N2CCC3(CC2)CC(=O)c2nn(CC)c(C)c2O3)cc2cn[nH]c12,37,31,–
